In assay [1] the target is Carbonic anhydrase 1 (Homo sapiens) (UniProt P00915). Kind of assay: Binding affinity to human CA1 by phenol red dye based stopped flow CO2 hydration assay. The conditions noted are these: filed as activator. In outline:
(§1)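 Purified recombinant human CA isoforms. CA-catalysed CO2 hydration was followed by stopped-flow with phenol red at 557 nm, taking initial rates over 10–100 s from at least six traces of the first 5–10% of reaction. Uncatalysed rates were subtracted. Activator stocks were 0.1 mM in deionised water, diluted down to 0.1 nM in assay buffer. K_A came from non-linear least-squares Michaelis–Menten fitting.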

For assay [2], the target named is Carbonic anhydrase 2 (Homo sapiens) (UniProt P00918). The assay can be described thus: Binding affinity to human CA2 by phenol red dye based stopped flow CO2 hydration assay. In outline: as §1
Assay [3] has as its target Carbonic anhydrase 3 (Homo sapiens) (UniProt P07451). The assay can be described thus: Binding affinity to human CA3 by phenol red dye based stopped flow CO2 hydration assay. To be noted: filed as activator. In outline: as §1
Assay [4] concerns the target Carbonic anhydrase 4 (Homo sapiens) (UniProt P22748). Kind of assay: Binding affinity to human CA4 by phenol red dye based stopped flow CO2 hydration assay. To be noted: filed as activator. Put shortly:
as §1

Assay [5] concerns the target Carbonic anhydrase 5A, mitochondrial (Homo sapiens) (UniProt P35218). The assay can be described thus: Binding affinity to human CA5a by phenol red dye based stopped flow CO2 hydration assay. The conditions noted are these: filed as activator. Put shortly:
as §1

Assay [6] concerns the target Carbonic anhydrase 5B, mitochondrial (Homo sapiens) (UniProt Q9Y2D0). The assay can be described thus: Binding affinity to human CA5b by phenol red dye based stopped flow CO2 hydration assay. To be noted: filed as activator. In outline:
as §1

In assay [7] the target is Carbonic anhydrase 6 (Homo sapiens) (UniProt P23280). Kind of assay: Binding affinity to human CA6 by phenol red dye based stopped flow CO2 hydration assay. To be noted: filed as activator. Put shortly: as §1
Carbonic anhydrase 6 (Homo sapiens), sequence (P23280 whole entry): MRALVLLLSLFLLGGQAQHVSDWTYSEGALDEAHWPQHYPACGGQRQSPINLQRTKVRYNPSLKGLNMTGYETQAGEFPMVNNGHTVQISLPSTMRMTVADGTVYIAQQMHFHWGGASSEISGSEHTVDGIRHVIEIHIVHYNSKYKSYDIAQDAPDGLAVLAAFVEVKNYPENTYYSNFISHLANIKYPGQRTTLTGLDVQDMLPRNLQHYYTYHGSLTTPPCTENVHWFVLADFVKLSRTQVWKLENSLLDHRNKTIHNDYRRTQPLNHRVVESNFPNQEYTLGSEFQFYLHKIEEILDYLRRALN
Assay [8] has as its target Carbonic anhydrase 7 (Homo sapiens) (UniProt P43166). Kind of assay: Binding affinity to human CA7 by phenol red dye based stopped flow CO2 hydration assay. The conditions noted are these: filed as activator. In outline: as §1
Assay [9] addresses Carbonic anhydrase 9 (Homo sapiens) (UniProt Q16790). Kind of assay: Binding affinity to human CA9 by phenol red dye based stopped flow CO2 hydration assay. The conditions noted are these: filed as activator. Put shortly:
as §1

The target in assay [10] is Carbonic anhydrase 12 (Homo sapiens) (UniProt O43570). The assay can be described thus: Binding affinity to human CA12 by phenol red dye based stopped flow CO2 hydration assay. The conditions noted are these: filed as activator. Put shortly: as §1
Carbonic anhydrase 12 (Homo sapiens), sequence (O43570 whole entry): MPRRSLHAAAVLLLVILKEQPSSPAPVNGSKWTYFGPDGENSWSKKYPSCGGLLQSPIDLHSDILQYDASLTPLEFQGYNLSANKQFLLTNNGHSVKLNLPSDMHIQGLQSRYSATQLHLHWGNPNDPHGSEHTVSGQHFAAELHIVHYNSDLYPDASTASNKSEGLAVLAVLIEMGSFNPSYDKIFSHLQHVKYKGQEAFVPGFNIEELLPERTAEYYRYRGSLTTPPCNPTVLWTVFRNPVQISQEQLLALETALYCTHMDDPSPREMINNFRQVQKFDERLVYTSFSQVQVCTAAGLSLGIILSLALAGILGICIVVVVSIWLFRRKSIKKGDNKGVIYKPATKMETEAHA
The target in assay [11] is Carbonic anhydrase 13 (Homo sapiens) (UniProt Q8N1Q1). The assay can be described thus: Binding affinity to human CA13 by phenol red dye based stopped flow CO2 hydration assay. To be noted: filed as activator. Put shortly:
as §1

In assay [12] the target is Carbonic anhydrase 14 (Homo sapiens) (UniProt Q9ULX7). Kind of assay: Binding affinity to human CA14 by phenol red dye based stopped flow CO2 hydration assay. To be noted: filed as activator. Put shortly:
as §1

In assay [13] the target is T1, Amine oxidase [flavin-containing] A (Homo sapiens, UniProt P21397).
T1 sequence (P21397 whole entry): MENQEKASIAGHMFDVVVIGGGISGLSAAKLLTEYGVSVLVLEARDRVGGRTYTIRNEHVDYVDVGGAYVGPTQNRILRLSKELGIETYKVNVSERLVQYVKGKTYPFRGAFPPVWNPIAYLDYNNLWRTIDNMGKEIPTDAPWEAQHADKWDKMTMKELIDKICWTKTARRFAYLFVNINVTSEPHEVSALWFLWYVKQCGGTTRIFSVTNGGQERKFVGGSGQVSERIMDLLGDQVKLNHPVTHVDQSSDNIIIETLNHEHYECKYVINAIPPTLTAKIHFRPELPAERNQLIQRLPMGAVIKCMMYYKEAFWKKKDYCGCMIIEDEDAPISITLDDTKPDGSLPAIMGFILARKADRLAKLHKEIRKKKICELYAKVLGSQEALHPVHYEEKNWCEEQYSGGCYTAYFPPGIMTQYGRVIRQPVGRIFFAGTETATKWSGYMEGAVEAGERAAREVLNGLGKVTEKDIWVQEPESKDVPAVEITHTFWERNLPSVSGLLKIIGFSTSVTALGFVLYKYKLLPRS
The assay can be described thus: Inhibition of human recombinant MAO-A assessed as inhibition of 4-hydroxyquinoline formation using kynuramine as substrate by fluorescence spectrophotometry analysis. In outline:
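Recombinant human MAO-A with kynuramine as substrate. The 4-hydroxyquinoline product was quantified by fluorescence spectrophotometry, and IC50 values were determined.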

The target in assay [14] is T2, Amine oxidase [flavin-containing] B (Homo sapiens, UniProt P27338).
T2 sequence (P27338 whole entry): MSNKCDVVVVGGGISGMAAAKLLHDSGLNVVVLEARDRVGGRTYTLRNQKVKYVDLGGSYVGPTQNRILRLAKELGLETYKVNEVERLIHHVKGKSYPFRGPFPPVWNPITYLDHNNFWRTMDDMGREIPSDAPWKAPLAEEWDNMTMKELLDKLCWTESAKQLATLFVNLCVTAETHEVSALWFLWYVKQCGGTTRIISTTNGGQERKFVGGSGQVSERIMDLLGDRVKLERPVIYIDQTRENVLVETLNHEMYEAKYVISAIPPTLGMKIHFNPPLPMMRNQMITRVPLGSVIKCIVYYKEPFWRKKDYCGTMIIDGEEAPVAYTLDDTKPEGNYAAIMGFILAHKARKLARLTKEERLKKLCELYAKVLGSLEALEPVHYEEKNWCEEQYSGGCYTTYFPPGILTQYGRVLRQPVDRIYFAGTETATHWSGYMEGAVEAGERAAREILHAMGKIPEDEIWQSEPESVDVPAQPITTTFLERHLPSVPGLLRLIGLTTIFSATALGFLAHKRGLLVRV

The values that follow come from ChEMBL document CHEMBL5247599, “New β-arylchalcogeno amines with procognitive properties targeting Carbonic Anhydrases and Monoamine Oxidases” (Eur J Med Chem, 2022).

Carbonic anhydrase 5B, mitochondrial (Homo sapiens), sequence (Q9Y2D0 whole entry): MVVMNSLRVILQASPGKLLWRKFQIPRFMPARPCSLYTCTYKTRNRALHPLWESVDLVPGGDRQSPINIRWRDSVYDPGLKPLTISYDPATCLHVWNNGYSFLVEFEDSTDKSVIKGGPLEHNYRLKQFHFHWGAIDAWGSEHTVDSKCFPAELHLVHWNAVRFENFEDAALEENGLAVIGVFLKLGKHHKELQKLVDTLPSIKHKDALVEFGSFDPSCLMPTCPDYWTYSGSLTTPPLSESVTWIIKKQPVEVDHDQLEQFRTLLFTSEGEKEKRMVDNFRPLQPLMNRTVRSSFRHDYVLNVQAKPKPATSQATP
Carbonic anhydrase 4 (Homo sapiens), sequence (P22748 whole entry): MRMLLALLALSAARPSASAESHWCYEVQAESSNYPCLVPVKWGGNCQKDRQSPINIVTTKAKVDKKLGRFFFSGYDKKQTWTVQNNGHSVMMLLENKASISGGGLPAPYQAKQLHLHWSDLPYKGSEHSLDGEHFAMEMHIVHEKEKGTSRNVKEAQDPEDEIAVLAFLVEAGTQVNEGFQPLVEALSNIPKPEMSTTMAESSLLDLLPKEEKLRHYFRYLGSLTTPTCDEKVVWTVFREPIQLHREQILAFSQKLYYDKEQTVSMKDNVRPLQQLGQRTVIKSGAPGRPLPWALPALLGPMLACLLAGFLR
Carbonic anhydrase 3 (Homo sapiens), sequence (P07451 whole entry): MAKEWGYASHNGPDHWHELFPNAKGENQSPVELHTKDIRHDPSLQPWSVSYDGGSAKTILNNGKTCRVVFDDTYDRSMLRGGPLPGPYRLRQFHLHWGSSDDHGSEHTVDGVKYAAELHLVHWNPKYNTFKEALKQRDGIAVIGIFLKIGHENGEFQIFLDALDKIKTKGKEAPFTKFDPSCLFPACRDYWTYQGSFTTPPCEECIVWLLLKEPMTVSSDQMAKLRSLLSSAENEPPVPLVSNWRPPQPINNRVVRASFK
Carbonic anhydrase 13 (Homo sapiens), sequence (Q8N1Q1 whole entry, looked up): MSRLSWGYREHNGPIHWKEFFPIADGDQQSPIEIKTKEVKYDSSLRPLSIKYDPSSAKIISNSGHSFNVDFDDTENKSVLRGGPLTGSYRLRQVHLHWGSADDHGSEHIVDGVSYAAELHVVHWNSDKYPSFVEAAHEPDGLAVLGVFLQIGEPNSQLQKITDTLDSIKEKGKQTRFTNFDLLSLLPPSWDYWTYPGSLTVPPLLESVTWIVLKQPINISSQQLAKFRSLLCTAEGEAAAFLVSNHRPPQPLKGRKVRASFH
Carbonic anhydrase 7 (Homo sapiens), sequence (P43166 whole entry): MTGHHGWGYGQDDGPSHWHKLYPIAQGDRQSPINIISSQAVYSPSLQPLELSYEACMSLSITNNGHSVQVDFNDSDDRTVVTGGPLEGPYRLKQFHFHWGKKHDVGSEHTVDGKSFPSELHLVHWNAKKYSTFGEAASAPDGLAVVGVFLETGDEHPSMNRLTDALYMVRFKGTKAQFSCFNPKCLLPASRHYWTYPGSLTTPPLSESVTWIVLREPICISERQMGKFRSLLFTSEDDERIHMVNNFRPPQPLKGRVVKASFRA
Carbonic anhydrase 1 (Homo sapiens), sequence (P00915 2-261 limits assumed): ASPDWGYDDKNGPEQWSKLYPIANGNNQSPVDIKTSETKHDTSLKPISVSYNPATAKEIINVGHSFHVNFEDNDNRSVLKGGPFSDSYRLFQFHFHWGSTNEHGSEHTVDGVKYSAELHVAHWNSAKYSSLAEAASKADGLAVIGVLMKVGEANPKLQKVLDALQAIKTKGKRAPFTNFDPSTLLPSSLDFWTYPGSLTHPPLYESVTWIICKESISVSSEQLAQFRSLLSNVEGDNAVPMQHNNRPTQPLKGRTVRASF
Carbonic anhydrase 14 (Homo sapiens), sequence (Q9ULX7 whole entry): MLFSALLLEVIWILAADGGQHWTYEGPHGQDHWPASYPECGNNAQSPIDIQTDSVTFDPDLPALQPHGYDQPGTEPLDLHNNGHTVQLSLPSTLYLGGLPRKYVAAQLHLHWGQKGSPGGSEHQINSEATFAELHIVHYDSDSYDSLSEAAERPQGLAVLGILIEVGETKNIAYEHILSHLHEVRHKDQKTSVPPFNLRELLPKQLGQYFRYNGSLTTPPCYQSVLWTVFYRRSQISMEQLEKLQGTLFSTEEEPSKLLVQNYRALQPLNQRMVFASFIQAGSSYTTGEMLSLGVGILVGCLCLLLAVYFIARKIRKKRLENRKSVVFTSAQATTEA
Carbonic anhydrase 5A, mitochondrial (Homo sapiens), sequence (P35218 whole entry): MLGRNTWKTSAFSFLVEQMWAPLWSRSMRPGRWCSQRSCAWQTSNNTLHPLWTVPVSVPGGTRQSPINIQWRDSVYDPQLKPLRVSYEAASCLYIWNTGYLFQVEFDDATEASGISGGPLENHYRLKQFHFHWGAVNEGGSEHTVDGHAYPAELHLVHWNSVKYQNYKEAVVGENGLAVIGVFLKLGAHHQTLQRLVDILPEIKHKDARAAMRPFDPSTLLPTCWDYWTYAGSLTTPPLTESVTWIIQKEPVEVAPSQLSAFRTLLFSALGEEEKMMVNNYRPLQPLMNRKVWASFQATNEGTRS

Take `Cc1cccc(C)c1[Se]CC(C)N` (stereo unspecified): the Ka in assay [1] was 6 µM; in assay [2] it was greater than 100 µM; in assay [3] it was 90.8 µM; in assay [4], 9.5 µM; in assay [5], 20.9 µM; in [6] it was 22.7 µM. Besides, the Ka in [7] amounted to 31.4 µM; in [8] it was 21.4 µM; in assay [9], 81.2 µM; in assay [10], 78.2 µM; in assay [11], 83.3 µM; in assay [12], 1.1 µM. For the same compound, the IC50 amounted to 1.68 µM in [13] and 2.79 µM in assay [14].
Take `Cc1ccc([Se]CC(C)N)cc1` (stereo unspecified): the Ka in assay [1] is 5.2 µM; in assay [2], greater than 100 µM; in assay [3], 20.3 µM; in assay [4], 2.2 µM; in assay [5], 9.1 µM; in assay [6], 15.7 µM. The Ka in assay [7] came out at 30.5 µM; in assay [8] it was 10.4 µM; in [9], 82.5 µM; in assay [10] it was 89.7 µM; in [11], 68.6 µM; in [12], 8.3 µM. The IC50 in assay [13] came to 2.03 µM; in assay [14], 36.5 µM.
Take `Cc1ccc([Te]CC(C)N)cc1` (stereo unspecified): the Ka in assay [1] is 8.2 µM; in assay [2], greater than 100 µM; in assay [3] it was 73.5 µM; in assay [4], 5.3 µM; in assay [5], 4 µM; in [6], 15.7 µM. Further, the Ka came to 23.6 µM in [7]; 21.9 µM in [8]; 74.4 µM in assay [9]; 80.4 µM in assay [10]; 82.7 µM in assay [11]; 2.4 µM in assay [12]. Besides, the IC50 in assay [13] turned out to be 6.66 µM.
In the case of `COc1cc([Te]CC(C)N)cc(OC)c1OC` (stereo unspecified), the Ka is 9.5 µM in [1]; greater than 100 µM in assay [2]; 60.6 µM in assay [3]; 4.4 µM in assay [4]; 9.4 µM in assay [5]; 29.5 µM in assay [6]. For the same compound, the Ka in assay [7] came to 69.2 µM; in [8], 14.3 µM; in [9] it was 85.2 µM; in assay [10] it was 32.7 µM; in assay [11], 58.3 µM; in assay [12], 1.2 µM.
Take `CC(N)CSc1ccc(Br)cc1` (stereo unspecified): the Ka in assay [1] was 7.7 µM; in assay [2], greater than 100 µM; in assay [3], 5.4 µM; in [4], 7.4 µM; in assay [5], 12.4 µM; in [6] it was 22.7 µM. Besides, the Ka in [7] turned out to be 61.6 µM; in assay [8], 14.8 µM; in [9] it was 63.3 µM; in assay [10], 72.9 µM; in assay [11], 54.4 µM; in assay [12] it was 3.8 µM. Further, in [13], the half-maximal inhibitory concentration (IC50) turned out to be 3.89 µM.
For the compound `CC(N)C[Se]c1ccc(F)cc1` (stereo unspecified), the Ka in [1] is 19.6 µM; in assay [2] it was greater than 100 µM; in assay [3], 13.1 µM; in [4], 6.1 µM; in assay [5], 13.1 µM; in assay [6] it was 20.2 µM. The Ka in assay [7] turned out to be 48.5 µM; in assay [8], 13.4 µM; in assay [9] it was 22.8 µM; in [10] it was 90.6 µM; in assay [11] it was 46.9 µM; in assay [12], 2.6 µM. Further, the IC50 is 10.5 µM in assay [13] and 13.4 µM in [14].
For `COc1ccc([Se]CC(C)N)cc1` (stereo unspecified), the Ka in assay [1] is 21.4 µM; in assay [2] it was greater than 100 µM; in assay [3] it was 66.8 µM; in assay [4], 8.7 µM; in assay [5], 20.3 µM; in [6], 25.8 µM. Further, the Ka in assay [7] was found to be 46.4 µM; in assay [8] it was 23.3 µM; in [9], 73.2 µM; in assay [10], 68.8 µM; in [11], 60.4 µM; in assay [12], 8.7 µM. For the same compound, the IC50 in [13] was found to be 1.21 µM; in assay [14], 36.8 µM.
For `CC(N)C[Te]c1ccccc1` (stereo unspecified), the Ka in [1] is 9.9 µM; in [2], greater than 100 µM; in [3], 59.7 µM; in assay [4], 5.9 µM; in [5] it was 14.2 µM; in assay [6], 21.7 µM. Also, the Ka in assay [7] came to 73.1 µM; in assay [8] it was 41.2 µM; in [9], 22.2 µM; in assay [10] it was 52.5 µM; in [11], 49.7 µM; in assay [12], 3.2 µM. The half-maximal inhibitory concentration (IC50) in [13] worked out at 25.4 µM.
Take `CC(N)C[Se]c1ccc(N(C)C)cc1` (stereo unspecified): the Ka in [1] was 22.1 µM; in assay [2] (filed as activator), 45.1 µM; in [3], 72.6 µM; in assay [4], 9.4 µM; in assay [5], 14 µM; in [6], 21.8 µM. In addition, the Ka in assay [7] was determined as 76.5 µM; in [8] it was 12.1 µM; in [9], 70.1 µM; in assay [10] it was 58.5 µM; in [11], 44.1 µM; in [12] it was 6.7 µM. The values for the IC50 in [13] and in [14] were 7.15 µM and 21.3 µM, respectively.
As to `CC(N)CSc1ccccc1Br` (stereo unspecified), the Ka is 9.5 µM in assay [1]; greater than 100 µM in assay [2]; 70.8 µM in [3]; 2.4 µM in assay [4]; 13.3 µM in assay [5]; 12.8 µM in assay [6]. For the same compound, the Ka in [7] was 55.9 µM; in assay [8], 23.2 µM; in assay [9], 56.6 µM; in [10], 46.7 µM; in [11] it was 90.9 µM; in assay [12], 3.6 µM. Further, the IC50 is 0.724 µM in assay [13] and 64.8 µM in assay [14].
For the compound `CC(N)CSc1cccc(Br)c1` (stereo unspecified), the Ka was 13.5 µM in [1]; greater than 100 µM in assay [2]; 91.7 µM in assay [3]; 2.2 µM in assay [4]; 12.9 µM in [5]; 11.5 µM in [6]. Also, the Ka in assay [7] turned out to be 30.9 µM; in assay [8], 11.4 µM; in assay [9], 77.9 µM; in [10], 87.9 µM; in assay [11] it was 49.3 µM; in [12], 2.9 µM. In addition, the concentration for half-maximal inhibition (IC50) in [13] is 7.82 µM.
As to `Cc1ccccc1[Se]CC(C)N` (stereo unspecified), the Ka is 12.1 µM in [1]; greater than 100 µM in [2]; 54.1 µM in assay [3]; 2.7 µM in assay [4]; 20 µM in assay [5]; 23.7 µM in assay [6]. The Ka was determined as 71.6 µM in assay [7]; 14.2 µM in assay [8]; 83.3 µM in assay [9]; 51.8 µM in [10]; 49.3 µM in [11]; 4.7 µM in [12]. The IC50 in [13] is 5.17 µM; in assay [14] it was 16.7 µM.
With `COc1ccc([Te]CC(C)N)cc1` (stereo unspecified), the Ka in assay [1] is 4.6 µM; in [2], greater than 100 µM; in assay [3] it was 77.3 µM; in [4] it was 8.2 µM; in [5], 3.3 µM; in assay [6] it was 22.5 µM. The Ka was 37.8 µM in [7]; 44.9 µM in assay [8]; 47.9 µM in assay [9]; 52.8 µM in assay [10]; 38.2 µM in [11]; 9.5 µM in assay [12]. The half-inhibitory concentration (IC50) in assay [13] was found to be 14 µM; in assay [14], 84.2 µM.
